Columns and labels:
[1] = molecular target: D(1B) dopamine receptor (Homo sapiens) (UniProt P21918); assay: Percent inhibition (at 1 uM) against dopamine D5 receptor
[2] = molecular target: 5-hydroxytryptamine receptor 6 (Homo sapiens, UniProt P50406); assay: Compound was tested for its binding affinity towards 5-hydroxytryptamine 6 receptor
[3] = molecular target: D(1A) dopamine receptor (Homo sapiens) (UniProt P21728); assay: Percent inhibition (at 1 uM) against Dopamine receptor D1
[4] = molecular target: T1, 5-hydroxytryptamine receptor 2C (Homo sapiens) (UniProt P28335); assay: Percent inhibition (at 1 uM) against 5-hydroxytryptamine 2C receptor
T1 sequence (whole entry): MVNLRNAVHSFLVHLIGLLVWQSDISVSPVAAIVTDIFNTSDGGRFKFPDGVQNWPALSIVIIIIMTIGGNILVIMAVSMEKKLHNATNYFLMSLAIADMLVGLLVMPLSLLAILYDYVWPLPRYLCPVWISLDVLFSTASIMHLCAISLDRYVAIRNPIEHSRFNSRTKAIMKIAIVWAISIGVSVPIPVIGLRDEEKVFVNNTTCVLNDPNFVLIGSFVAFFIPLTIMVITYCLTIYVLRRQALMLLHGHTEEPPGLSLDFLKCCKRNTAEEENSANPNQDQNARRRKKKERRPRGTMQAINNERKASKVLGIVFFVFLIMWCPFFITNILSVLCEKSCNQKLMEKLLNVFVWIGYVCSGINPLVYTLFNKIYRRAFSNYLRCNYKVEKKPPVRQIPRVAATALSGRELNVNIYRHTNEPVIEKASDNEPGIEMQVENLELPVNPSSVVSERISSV

[5] = molecular target: 5-hydroxytryptamine receptor 1B (Homo sapiens) (UniProt P28222); assay: Percent inhibition (at 1 uM) against 5-hydroxytryptamine 1B receptor
Sequence of 5-hydroxytryptamine receptor 1B (Homo sapiens) (P28222 whole entry): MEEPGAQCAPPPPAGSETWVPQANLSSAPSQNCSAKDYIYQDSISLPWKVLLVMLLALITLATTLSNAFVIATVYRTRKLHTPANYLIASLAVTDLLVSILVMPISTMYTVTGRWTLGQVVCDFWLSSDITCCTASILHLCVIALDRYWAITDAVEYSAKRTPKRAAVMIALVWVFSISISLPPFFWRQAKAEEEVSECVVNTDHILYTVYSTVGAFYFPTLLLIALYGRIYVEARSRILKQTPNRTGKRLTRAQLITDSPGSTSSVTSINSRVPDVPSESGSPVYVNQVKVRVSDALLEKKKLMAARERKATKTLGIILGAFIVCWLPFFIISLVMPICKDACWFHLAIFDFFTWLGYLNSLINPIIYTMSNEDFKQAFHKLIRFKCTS

[6] = molecular target: T2, 5-hydroxytryptamine receptor 7 (Homo sapiens, UniProt P34969); assay: Inhibition (at 1 uM) of radioligand [3H]LSD binding to human 5-hydroxytryptamine 7 receptor on HEK293 cells; type: cell-based
T2 sequence (P34969 whole entry): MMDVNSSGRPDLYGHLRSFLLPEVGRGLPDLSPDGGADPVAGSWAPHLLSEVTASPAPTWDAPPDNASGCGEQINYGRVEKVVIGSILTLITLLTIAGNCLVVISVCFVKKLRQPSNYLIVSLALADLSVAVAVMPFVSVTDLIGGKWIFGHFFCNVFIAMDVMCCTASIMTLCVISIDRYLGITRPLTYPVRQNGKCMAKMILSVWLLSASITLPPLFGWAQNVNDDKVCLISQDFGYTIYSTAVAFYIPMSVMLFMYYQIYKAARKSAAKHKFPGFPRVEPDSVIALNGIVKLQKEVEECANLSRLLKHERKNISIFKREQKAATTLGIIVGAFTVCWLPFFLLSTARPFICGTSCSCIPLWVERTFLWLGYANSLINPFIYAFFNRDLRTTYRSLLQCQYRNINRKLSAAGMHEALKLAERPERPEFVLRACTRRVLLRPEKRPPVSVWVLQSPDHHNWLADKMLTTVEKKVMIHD
How it was run: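 Human 5-HT7 binding was run with membranes from HEK293 cells expressing the receptor, incubated with 3H-LSD. Clozapine was the standard. Displacement of radioligand was recorded as percent inhibition at 1 µM.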

[7] = molecular target: T3, D(4) dopamine receptor (Homo sapiens) (UniProt P21917); assay: Percent inhibition (at 1 uM) against Dopamine receptor D4
T3 sequence (whole entry): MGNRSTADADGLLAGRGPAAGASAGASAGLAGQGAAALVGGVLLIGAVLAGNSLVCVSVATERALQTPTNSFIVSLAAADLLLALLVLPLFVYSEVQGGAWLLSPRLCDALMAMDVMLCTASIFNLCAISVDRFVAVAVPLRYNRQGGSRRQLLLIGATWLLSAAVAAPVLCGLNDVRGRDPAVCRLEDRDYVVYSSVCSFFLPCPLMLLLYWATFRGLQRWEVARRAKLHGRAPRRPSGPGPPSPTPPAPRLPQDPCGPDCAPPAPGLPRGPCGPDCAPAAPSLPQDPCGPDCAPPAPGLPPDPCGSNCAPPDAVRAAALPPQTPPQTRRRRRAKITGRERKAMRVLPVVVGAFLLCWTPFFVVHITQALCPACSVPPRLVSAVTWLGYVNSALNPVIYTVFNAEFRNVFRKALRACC

[8] = molecular target: D(2) dopamine receptor (Homo sapiens) (UniProt P14416); assay: Percent inhibition (at 1 uM) against Dopamine receptor D2
Sequence of D(2) dopamine receptor (Homo sapiens) (P14416 whole entry): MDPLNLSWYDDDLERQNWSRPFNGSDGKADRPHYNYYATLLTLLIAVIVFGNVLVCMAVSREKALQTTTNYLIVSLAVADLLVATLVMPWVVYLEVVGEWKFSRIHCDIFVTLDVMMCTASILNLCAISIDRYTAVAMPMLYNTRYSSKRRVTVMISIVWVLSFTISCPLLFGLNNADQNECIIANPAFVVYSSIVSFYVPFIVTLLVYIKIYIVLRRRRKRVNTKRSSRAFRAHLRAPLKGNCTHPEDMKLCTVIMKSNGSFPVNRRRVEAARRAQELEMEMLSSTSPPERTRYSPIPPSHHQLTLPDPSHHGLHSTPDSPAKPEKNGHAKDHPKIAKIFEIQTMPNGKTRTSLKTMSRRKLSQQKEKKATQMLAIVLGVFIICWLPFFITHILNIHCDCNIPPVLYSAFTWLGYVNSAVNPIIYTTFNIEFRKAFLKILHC

[9] = molecular target: T2, 5-hydroxytryptamine receptor 7; assay: Binding affinity towards human 5-hydroxytryptamine 7 receptor on HEK293 cells using radioligand [3H]LSD; type: cell-based
How it was run: (§1)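 Competition binding at human 5-HT7 receptor: membranes prepared from HEK293 cells expressing the receptor were incubated with 3H-LSD and a range of test concentrations. Clozapine was the reference standard. Ki values in nM were determined.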

[10] = molecular target: Muscarinic acetylcholine receptors; M1 & M2 (Homo sapiens) (UniProt P11229+P08172); assay: Percent inhibition (at 1 uM) against Muscarinic acetylcholine receptor M1- Muscarinic acetylcholine receptor M2; type: protein assay
[11] = molecular target: D(3) dopamine receptor (Homo sapiens) (UniProt P35462); assay: Percent inhibition (at 1 uM) against Dopamine receptor D3
Sequence of D(3) dopamine receptor (Homo sapiens) (P35462 whole entry): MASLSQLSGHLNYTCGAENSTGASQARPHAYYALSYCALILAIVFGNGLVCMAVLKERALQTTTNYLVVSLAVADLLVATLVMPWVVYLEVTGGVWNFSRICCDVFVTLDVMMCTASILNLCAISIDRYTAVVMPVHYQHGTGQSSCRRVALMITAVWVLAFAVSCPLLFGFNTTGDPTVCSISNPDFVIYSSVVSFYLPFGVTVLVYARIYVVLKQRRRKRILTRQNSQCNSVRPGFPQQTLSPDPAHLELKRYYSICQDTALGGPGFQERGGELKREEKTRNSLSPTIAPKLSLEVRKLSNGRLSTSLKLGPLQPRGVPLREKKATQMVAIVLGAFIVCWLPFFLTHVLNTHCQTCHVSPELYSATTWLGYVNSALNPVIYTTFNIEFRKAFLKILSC

[12] = molecular target: 5-hydroxytryptamine receptor 2A (Homo sapiens) (UniProt P28223); assay: Percent inhibition (at 1 uM) against 5-hydroxytryptamine 2A receptor
Sequence of 5-hydroxytryptamine receptor 2A (Homo sapiens) (P28223 whole entry): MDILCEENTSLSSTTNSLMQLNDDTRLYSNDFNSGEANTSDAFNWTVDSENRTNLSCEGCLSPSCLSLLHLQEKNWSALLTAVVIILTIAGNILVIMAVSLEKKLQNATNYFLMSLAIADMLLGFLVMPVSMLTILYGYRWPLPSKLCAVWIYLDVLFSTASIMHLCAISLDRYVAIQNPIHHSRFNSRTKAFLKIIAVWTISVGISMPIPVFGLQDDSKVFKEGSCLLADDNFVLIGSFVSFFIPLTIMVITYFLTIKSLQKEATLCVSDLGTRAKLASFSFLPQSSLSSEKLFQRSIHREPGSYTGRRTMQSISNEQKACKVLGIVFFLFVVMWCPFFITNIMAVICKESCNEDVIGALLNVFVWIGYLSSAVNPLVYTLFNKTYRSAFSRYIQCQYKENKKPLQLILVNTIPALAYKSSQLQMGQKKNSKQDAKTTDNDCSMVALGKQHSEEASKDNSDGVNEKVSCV

[13] = molecular target: 5-hydroxytryptamine receptor 1D (Homo sapiens) (UniProt P28221); assay: Percent inhibition (at 1 uM) against 5-hydroxytryptamine 1D receptor
Sequence of 5-hydroxytryptamine receptor 1D (Homo sapiens) (P28221 whole entry): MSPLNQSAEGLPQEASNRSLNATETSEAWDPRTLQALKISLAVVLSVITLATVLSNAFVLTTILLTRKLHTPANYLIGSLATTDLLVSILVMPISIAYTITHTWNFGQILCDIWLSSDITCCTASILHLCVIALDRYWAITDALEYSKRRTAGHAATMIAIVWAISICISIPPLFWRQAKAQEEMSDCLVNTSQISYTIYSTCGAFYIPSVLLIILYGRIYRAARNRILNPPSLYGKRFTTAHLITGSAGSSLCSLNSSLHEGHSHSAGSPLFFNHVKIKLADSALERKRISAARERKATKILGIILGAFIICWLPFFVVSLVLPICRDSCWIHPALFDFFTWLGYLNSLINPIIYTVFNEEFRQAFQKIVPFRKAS

[14] = molecular target: T4, 5-hydroxytryptamine receptor 1A (Homo sapiens) (UniProt P08908); assay: Percent inhibition (at 1 uM) against 5-hydroxytryptamine 1A receptor
T4 sequence (whole entry): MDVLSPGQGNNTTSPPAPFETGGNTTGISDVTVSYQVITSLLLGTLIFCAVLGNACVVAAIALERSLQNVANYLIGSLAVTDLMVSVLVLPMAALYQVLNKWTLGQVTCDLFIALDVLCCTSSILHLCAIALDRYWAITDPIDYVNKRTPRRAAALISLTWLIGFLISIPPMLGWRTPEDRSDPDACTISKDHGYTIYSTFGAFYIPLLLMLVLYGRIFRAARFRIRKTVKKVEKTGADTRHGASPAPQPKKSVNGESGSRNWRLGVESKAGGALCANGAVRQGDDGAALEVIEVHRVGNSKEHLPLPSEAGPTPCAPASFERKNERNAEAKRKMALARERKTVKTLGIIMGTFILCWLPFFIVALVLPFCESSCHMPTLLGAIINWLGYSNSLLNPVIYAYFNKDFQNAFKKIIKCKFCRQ

[15] = molecular target: T5, 5-hydroxytryptamine receptor 1F (Homo sapiens) (UniProt P30939); assay: Percent inhibition (at 1 uM) against 5-hydroxytryptamine 1F receptor
T5 sequence (whole entry): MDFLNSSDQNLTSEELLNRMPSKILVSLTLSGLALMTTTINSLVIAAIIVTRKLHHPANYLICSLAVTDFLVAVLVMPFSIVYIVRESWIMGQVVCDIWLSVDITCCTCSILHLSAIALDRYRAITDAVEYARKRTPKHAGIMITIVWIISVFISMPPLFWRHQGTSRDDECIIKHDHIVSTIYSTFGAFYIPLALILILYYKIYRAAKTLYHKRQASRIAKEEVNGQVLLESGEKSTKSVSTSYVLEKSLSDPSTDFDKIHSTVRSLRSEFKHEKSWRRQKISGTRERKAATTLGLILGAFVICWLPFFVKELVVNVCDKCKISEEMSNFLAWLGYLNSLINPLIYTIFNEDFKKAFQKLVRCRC

[16] = molecular target: T2, 5-hydroxytryptamine receptor 7; assay: Compound was tested for its binding affinity towards human 5-hydroxytryptamine 7 receptor from HEK293 cells using radioligand [3H]LSD; type: cell-based; how it was run: as §1

Sequence of D(1B) dopamine receptor (Homo sapiens) (P21918 whole entry): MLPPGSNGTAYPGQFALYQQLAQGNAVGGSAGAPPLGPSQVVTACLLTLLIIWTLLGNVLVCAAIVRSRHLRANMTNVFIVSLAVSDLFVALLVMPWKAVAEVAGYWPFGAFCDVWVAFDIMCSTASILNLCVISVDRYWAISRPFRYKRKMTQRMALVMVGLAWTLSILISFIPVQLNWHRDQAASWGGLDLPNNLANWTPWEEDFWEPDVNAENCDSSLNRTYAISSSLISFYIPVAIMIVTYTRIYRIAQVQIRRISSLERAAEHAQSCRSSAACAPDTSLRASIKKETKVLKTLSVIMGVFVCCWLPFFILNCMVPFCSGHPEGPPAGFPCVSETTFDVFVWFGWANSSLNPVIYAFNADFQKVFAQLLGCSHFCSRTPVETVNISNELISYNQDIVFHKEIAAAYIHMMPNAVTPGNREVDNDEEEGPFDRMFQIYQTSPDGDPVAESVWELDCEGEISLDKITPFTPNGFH
Sequence of D(1A) dopamine receptor (Homo sapiens) (P21728 whole entry): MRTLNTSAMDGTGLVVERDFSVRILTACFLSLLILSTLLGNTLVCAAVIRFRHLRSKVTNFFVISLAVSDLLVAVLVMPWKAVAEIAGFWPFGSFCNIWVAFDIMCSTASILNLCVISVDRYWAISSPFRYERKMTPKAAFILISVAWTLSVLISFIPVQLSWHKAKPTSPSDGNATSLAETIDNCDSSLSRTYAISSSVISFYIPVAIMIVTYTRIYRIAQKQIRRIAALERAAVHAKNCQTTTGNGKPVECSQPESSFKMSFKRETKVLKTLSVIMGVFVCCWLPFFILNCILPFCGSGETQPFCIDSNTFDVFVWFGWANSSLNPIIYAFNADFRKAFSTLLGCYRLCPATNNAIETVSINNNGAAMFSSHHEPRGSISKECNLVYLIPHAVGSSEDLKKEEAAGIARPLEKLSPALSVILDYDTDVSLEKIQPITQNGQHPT
Sequence of 5-hydroxytryptamine receptor 6 (P50406 whole entry): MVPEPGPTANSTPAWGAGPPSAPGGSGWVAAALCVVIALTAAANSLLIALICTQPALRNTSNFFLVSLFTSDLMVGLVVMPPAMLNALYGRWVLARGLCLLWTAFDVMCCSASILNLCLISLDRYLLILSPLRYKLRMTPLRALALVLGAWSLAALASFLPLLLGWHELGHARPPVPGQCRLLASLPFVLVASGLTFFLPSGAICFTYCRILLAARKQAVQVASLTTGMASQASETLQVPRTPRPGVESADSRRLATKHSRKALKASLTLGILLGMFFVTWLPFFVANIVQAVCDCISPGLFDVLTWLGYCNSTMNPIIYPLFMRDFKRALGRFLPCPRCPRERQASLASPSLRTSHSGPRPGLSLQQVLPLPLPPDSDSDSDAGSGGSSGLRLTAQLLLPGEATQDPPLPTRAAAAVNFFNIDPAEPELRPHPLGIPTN

Row | inhibition [6] | Ki [9] | Compound | also measured
1 | 99% | 0.003 µM | Brc1ccc2ccn(CCN3CCCN4CCCCC4C3)c2c1 (stereo not given) | inhibition [1]: 17%; Ki [2]: 4.07 µM; inhibition [3]: 2%; inhibition [4]: 26%; inhibition [5]: 0%; inhibition [7]: 4%; inhibition [8]: 15%; inhibition [10]: 35%; inhibition [11]: 27%; inhibition [12]: 20%; inhibition [13]: 0%; inhibition [14]: 1%; inhibition [15]: 0%
2 | 65% | 0.088 µM | CN1CCCN(CCn2ccc3cc(Br)ccc32)CC1 | 
3 | 50% | 1.57 µM | COc1ccc2ccn(CCN3CCCN(C)CC3)c2c1 | 
4 | 61% |  | Brc1ccc2ccn(CCN3CCNCC3)c2c1 | 
5 | 72% |  | Brc1ccc2ccn(CCN3CCN4CCCC4C3)c2c1 (stereo not given) | 
6 | 95% | 0.009 µM | Brc1ccc2ccn(CCN3CCCN(CC4CC4)CC3)c2c1 | 
7 |  |  | C[C@H](Nc1nc(N)nc(NC[C@H]2C[C@@H]2c2ccc(F)cc2)n1)c1ccccc1 | IC50 [16]: < 0.05 µM
8 | 60% | 0.288 µM | CN1CCCN(CCn2ccc3ccc(F)cc32)CC1 | 
9 | 71% |  | Brc1ccc2ccn(CCN3CCC4CCCCN4CC3)c2c1 (stereo not given) | 
10 | 79% | 0.109 µM | C=Cc1ccc2ccn(CCN3CCCN(C)CC3)c2c1 | 
11 | 96% | 0.017 µM | Brc1ccc2ccn(CCN3CCCN(C4CCCCC4)CC3)c2c1 | 
12 | 36% |  | Brc1ccc2ccn(CCN3CCN(C4CCCCC4)CC3)c2c1 | 
13 | 26% |  | CC1CN(CCn2ccc3ccc(Br)cc32)CC(C)N1 (stereo not given) | 
14 | 28% | 0.182 µM | CN1CCCN(CCn2ccc3ccc(OCc4ccccc4)cc32)CC1 | 
15 | 95% | 0.037 µM | CC(C)CN1CCCN(CCn2ccc3ccc(Br)cc32)CC1 | 
16 | 18% |  | Brc1ccc2ccn(CCN3CCCN(c4ccccc4)CC3)c2c1 | 
17 | 93% | 0.031 µM | CN1CCCN(CCn2ccc3ccc(Br)cc32)CC1 | 
18 | 18% |  | CN1CCCN(CCn2ccc3cccc(Br)c32)CC1 | 
19 | 6% |  | CN1CCCN(CCn2ccc3ccc(C(C)(C)O)cc32)CC1 | 
20 |  | 0.001 µM | Cc1cccc(C#N)c1-c1cccc2c1-c1cccc3c1[C@@H](C2)N(C)CC3 | 
21 | 98% | 0.01 µM | Brc1ccc2ccn(CCN3CCCN(C4CCCC4)CC3)c2c1 | 
22 | 0% |  | CN1CCCN(CCn2ccc3ccc(N)cc32)CC1 | 
23 | 68% | 0.109 µM | CN1CCCN(CCn2ccc3ccc(-c4ccsc4)cc32)CC1 | 
24 |  |  | Cc1cccc(S(=O)(=O)N(C)[C@H](C)CCN2CCC(C)CC2)c1 [SB-258719] | Ki ([9]; hek293): 0.032 µM

Row | inhibition [6] | Ki [9] | Compound | also measured
25 | 66% | 0.166 µM | CCc1ccc2ccn(CCN3CCCN(C)CC3)c2c1 | 
26 | 78% | 0.07 µM | Brc1ccc2ccn(CCN3CCN4CCCCC4C3)c2c1 (stereo not given) | 
27 | 43% |  | Brc1cccc2c1ccn2CCN1CCN2CCCCC2C1 (stereo not given) | 
28 |  | 0.007 µM | FC(F)(F)c1ccc2ccn(CCN3CCCN4CCCCC4C3)c2c1 (stereo not given) | 
29 | 13% |  | Brc1cccc2ccn(CCN3CCN4CCCCC4C3)c12 (stereo not given) | 
30 | 33% |  | CN1CCCN(CCn2ccc3c(Br)cccc32)CC1 | 
31 |  | 0.01 µM | Clc1ccc2ccn(CCN3CCCN4CCCCC4C3)c2c1 (stereo not given) | 
32 | 89% | 0.023 µM | CN1CCCN(CCn2ccc3ccc(C(F)(F)F)cc32)CC1 | 
33 | 33% |  | CN1CCCN(CCn2ccc3ccc(C(N)=O)cc32)CC1 | 
34 | 70% | 0.163 µM | CC(C)(C)CN1CCCN(CCn2ccc3ccc(Br)cc32)CC1 | 
35 | 65% | 0.158 µM | Brc1ccc2c(ccn2CCN2CCN3CCCCC3C2)c1 (stereo not given) | 
36 | 52% |  | CC1CN(CCn2ccc3ccc(Br)cc32)CCN1 (stereo not given) | 
37 | 62% | 0.125 µM | Cc1ccc2ccn(CCN3CCCN(C)CC3)c2c1 | 
38 | 79% | 0.14 µM | C#Cc1ccc2ccn(CCN3CCCN(C)CC3)c2c1 | 
39 | 72% | 0.139 µM | CN1CCCN(CCn2ccc3ccc([N+](=O)[O-])cc32)CC1 | 
40 | 28% |  | CN1CCCN(CCn2ccc3ccc(O)cc32)CC1 | 
41 | 35% |  | CN1CCCN(CCn2ccc3ccc(-c4cccnc4)cc32)CC1 | 
42 | 72% | 0.07 µM | C=C(C)c1ccc2ccn(CCN3CCCN(C)CC3)c2c1 | 
43 | 85% | 0.034 µM | CN1CCCN(CCn2ccc3ccc(Cl)cc32)CC1 | 
44 | 77% |  | Brc1ccc2ccn(CCN3CCCNCC3)c2c1 | 
45 | 96% | 0.016 µM | Brc1ccc2ccn(CCN3CCCN(C4CC4)CC3)c2c1 | 
46 | 92% | 0.014 µM | CC(C)N1CCCN(CCn2ccc3ccc(Br)cc32)CC1 | 
47 | 72% | 0.145 µM | CC(C)c1ccc2ccn(CCN3CCCN(C)CC3)c2c1 | 
